Experiments:
Mus musculus [1] = species on record: Mus musculus; conditions: in vivo, 5 mg/kg
physchem = conditions: octanol/water
in vivo [2] = conditions: Sprague-Dawley, rat, plasma, iv, 10 mg/kg
Mus musculus [3] = species on record: Mus musculus; conditions: in vivo, 10 mg/kg
in vivo [4] = conditions: Sprague-Dawley, rat, plasma, 10 mg/kg
in vivo [5] = conditions: Sprague-Dawley, rat, 10 mg/kg
in vivo [6] = conditions: Sprague-Dawley, rat, 10 mg/kg; remark: listed apart in the source
in vivo [7] = conditions: BALB/c, mouse, 5 mg/kg
in vivo [8] = conditions: BALB/c, mouse, serum, 10 mg/kg
in vivo [9] = conditions: Sprague-Dawley, rat, blood, 10 mg/kg
Rattus norvegicus [10] = assay: Cmax in Sprague-Dawley rat at 10 mg/kg, iv; conditions: in vivo
Mus musculus [11] = assay: Cmax in BALB/c mouse at 20 mg/kg, po normalized to 10 mg/kg after 15 mins; format: ADME, organism-based; design: dose 20 mg/kg, route oral; conditions: in vivo
in vivo [12] = conditions: BALB/c, mouse, plasma, iv, 10 mg/kg
[13] = AUC in Sprague-Dawley rat 10 mg/kg, po; format: ADME, organism-based; design: dose 10 mg/kg, route oral; conditions: plasma
Procedure, shortened: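 Male Sprague–Dawley rats, 6 weeks old, fasted 18 h, 3–4 per group. Oral dose 10 mg/5 ml/kg in 0.5% methylcellulose. Blood (0.4 ml) drawn at 0.25, 0.5, 1, 2 and 6 h. Plasma held at −20 °C, drug measured by LC/MS/MS, and PK parameters derived by non-compartmental analysis.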

Mus musculus [14] = assay: AUC in BALB/c mouse at 20 mg/kg, po normalized to 10 mg/kg; format: ADME, organism-based, Plasma; conditions: in vivo
in vivo [15] = conditions: BALB/c, mouse, serum, 50 mg/kg
Mus musculus [16] = assay: Cmax in BALB/c mouse at 10 mg/kg, po after 15 mins; format: ADME, organism-based; design: dose 10 mg/kg, route oral; conditions: in vivo
Procedure, shortened: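 Female BALB/c mice, 8 weeks old, 4 per group. Dosed orally at 10 mg/1 ml/kg in 0.5% CMC. Drug level estimated by adding serum (0.01–10% final) to a Eu-VCAM-1/Fc binding assay on CHO-K1 cells expressing human VLA-4.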

in vivo [17] = conditions: BALB/c, mouse, plasma, 10 mg/kg
Canis familiaris [18] = species on record: Canis familiaris; conditions: dog, in vivo, po, 1 mg/kg
in vivo [19] = conditions: BALB/c, mouse, 10 mg/kg
[20] = AUC in BALB/c mouse at 10 mg/kg, po; format: ADME, organism-based; design: dose 10 mg/kg, route oral; conditions: plasma
in vivo [21] = conditions: beagle, dog, po, 2 mg/kg
in vivo [22] = conditions: beagle, dog, plasma, iv, 1 mg/kg
Canis familiaris [23] = species on record: Canis familiaris; conditions: dog, in vivo, po, 1 mg/kg; remark: listed apart in the source
[24] = AUC in Beagle dog at 1 mg/kg, po; format: ADME, organism-based, Canis lupus familiaris; design: dose 1 mg/kg, route oral; conditions: plasma
in vivo [25] = conditions: BALB/c, mouse, 5 mg/kg; remark: listed apart in the source
in vivo [26] = conditions: beagle, dog, 1 mg/kg
Rattus norvegicus [27] = species on record: Rattus norvegicus; conditions: in vivo, 10 mg/kg

`Cc1cc(CC(=O)N2C[C@@H](F)C[C@H]2COc2ccc(C(=O)O)cc2)ccc1NC(=O)Nc1ccccc1Br` gave an MRT (Mus musculus [1]) of 2.3 h, a logD (physchem) of 1.64 and an AUC (in vivo [2]) of 15600 ng·h/mL. It also gave a Vdss (Mus musculus [3]) of 0.67 L/kg, a clearance (in vivo [4]) of 11.3 mL/min/kg and a bioavailability (in vivo [5]) of 34%. The Vd (in vivo [6]) was 0.29 L/kg, the bioavailability (in vivo [7]) was 21% and the concentration at […] (in vivo [8]) was 693 ng/mL. For the same compound, the MRT (in vivo [9]) was 2 h, the Cmax (Rattus norvegicus [10]) was 6700 ng/mL and the Cmax (Mus musculus [11]) was 391 ng/mL. For the same compound, the AUC (in vivo [12]) was 5260 ng·h/mL, the AUC [13] was 5230 ng·h/mL and the AUC (Mus musculus [14]) was 1095 ng·h/mL.

Compound `O=C(Nc1ccccc1Cl)Nc1ccc(CC(=O)N2C[C@@H](F)C[C@H]2COc2ccc(C(=O)O)cc2)cc1Br` has a logD (physchem) of 2.17 and a concentration at […] (in vivo [8]) of 1880 ng/mL.

With `O=C(Nc1ccc(CC(=O)N2C[C@@H](F)C[C@H]2COc2ccc(C(=O)O)cc2)cc1Cl)Nc1ccccc1Br` the logD (physchem) was 2.34 and the concentration at […] (in vivo [8]) was 2160 ng/mL.

`Cc1cc(CC(=O)N2C[C@@H](F)C[C@H]2COc2ccc(C(=O)O)cc2)ccc1NC(=O)Nc1ccccc1Cl` showed a logD (physchem) of 1.69 and a concentration at […] (in vivo [8]) of 472 ng/mL.

Compound `COc1cc(CC(=O)N2C[C@@H](F)C[C@H]2COc2ccc(C(=O)O)cc2)ccc1NC(=O)Nc1ccccc1Cl` has a logD (physchem) of 1.87 and a concentration at 0.5 h (in vivo [15]) of 142 ng/mL.

For `Cc1ccccc1NC(=O)Nc1ccc(CC(=O)N2C[C@@H](F)C[C@H]2COc2ccc(C(=O)O)cc2)cc1Cl`, the logD (physchem) was 1.61, the Cmax (Mus musculus [16]) was 2250 ng/mL and the clearance (in vivo [17]) was 18.5 mL/min/kg. For the same compound, the AUC (in vivo [2]) was 31900 ng·h/mL, the Cmax (Canis familiaris [18]) was 2370 ng/mL and the Vd (in vivo [19]) was 0.33 L/kg. The AUC [20] was 2540 ng·h/mL, the bioavailability (in vivo [21]) was 55% and the bioavailability (in vivo [5]) was 36%. For the same compound, the AUC (in vivo [22]) was 5680 ng·h/mL, the Vd (in vivo [6]) was 0.24 L/kg and the Vdss (Canis familiaris [23]) was 0.14 L/kg. For the same compound, the bioavailability (in vivo [7]) was 28%, the concentration at […] (in vivo [8]) was 3660 ng/mL and the MRT (in vivo [9]) was 1.7 h. For the same compound, the Cmax (Rattus norvegicus [10]) was 13000 ng/mL, the AUC (in vivo [12]) was 8900 ng·h/mL and the AUC [24] was 3120 ng·h/mL. The MRT (in vivo [25]) was 1.2 h, the AUC [13] was 11500 ng·h/mL and the MRT (in vivo [26]) was 1.6 h. For the same compound, the clearance (Rattus norvegicus [27]) was 5.2 mL/min/kg.

For `Cc1ccccc1NC(=O)Nc1ccc(CC(=O)N2C[C@@H](F)C[C@H]2COc2ccc(C(=O)O)cc2)cc1C`, the logD (physchem) was 1.09 and the concentration at […] (in vivo [8]) was 368 ng/mL.
